What was measured:
[1] = through a range of pH's; cited from earlier work
[2] = biological target: human placental alkaline phosphatase (Homo sapiens, UniProt P05187); assay: Hydrolysis in human placental alkaline phosphatase solution; assay type: in vitro ADME; conditions: human placental ALP 0.5 unit/mL, prodrug 100 μM, Tris pH 7.6, 37 °C
BxPC-3 xenograft = assay: Efficacy study in BxPC-3 pancreatic cancer xenograft mouse model; assay type: in vivo
In short: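 Female Foxn nu/nu mice (4 weeks old on arrival) received 3.5 × 10^6 BxPC-3 cells in 50:50 Cultrex BME:DMEM, injected subcutaneously into the right hind flank. At ~95 mm3 they were stratified into four groups of eight. […] Dosing ran 21 days, then 25 days of follow-up. Caliper volume, (W² × L)/2, and body weight were recorded biweekly. Analysis used a mixed model with Dunnett post hoc.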

[3] = previously measured; cited from earlier work

human placental alkaline phosphatase, sequence (P05187 23-535): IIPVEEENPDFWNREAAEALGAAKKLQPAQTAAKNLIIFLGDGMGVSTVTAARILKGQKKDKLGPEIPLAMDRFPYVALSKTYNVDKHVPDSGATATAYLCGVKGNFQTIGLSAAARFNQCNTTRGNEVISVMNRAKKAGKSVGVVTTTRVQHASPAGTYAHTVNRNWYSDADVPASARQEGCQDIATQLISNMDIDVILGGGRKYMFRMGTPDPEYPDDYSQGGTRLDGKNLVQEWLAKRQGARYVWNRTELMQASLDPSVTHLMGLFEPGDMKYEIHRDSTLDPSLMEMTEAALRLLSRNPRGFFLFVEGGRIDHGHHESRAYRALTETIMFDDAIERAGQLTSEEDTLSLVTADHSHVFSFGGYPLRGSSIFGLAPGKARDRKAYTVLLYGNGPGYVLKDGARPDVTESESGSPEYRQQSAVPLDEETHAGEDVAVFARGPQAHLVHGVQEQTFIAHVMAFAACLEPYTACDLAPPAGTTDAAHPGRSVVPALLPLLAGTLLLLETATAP

CNC(=O)c1ccc(N2C(=S)N(c3ccc(C#N)c(C(F)(F)F)c3)C(=O)C2(C)C)cc1F [Enzalutamide, enzalutamide]
Solubility in water [1]: < 0.1 µg/mL

CC(=O)O[C@H]1C(=O)[C@@]2(C)[C@H]([C@H](OC(=O)c3ccccc3)[C@]3(O)C[C@H](OC(=O)[C@H](OC(=O)OCc4cc(C(=O)O)ccc4OP(=O)(O)O)[C@@H](NC(=O)c4ccccc4)c4ccccc4)C(C)=C1C3(C)C)[C@]1(OC(C)=O)CO[C@@H]1C[C@@H]2O [Compound 8i, 3-((((((1S,2 R)-1-benzamido-3-(((2aR,4S,4aS,6 R,9S,11S,12S,12aR,12bS)-6,12b-diacetoxy-12-(benzoyloxy)-4,11-dihydroxy-4a,8,13,13-tetramethyl-5-oxo-2a,3,4,4a,5,6,9,10,11,12,12a,12b-dodecahydro-1H-7,11-methanocyclodeca[3,4]benzo[1,2-b]oxet-9-yl)oxy)-3-oxo-1-phenylpropan−2-yl)oxy)carbonyl)oxy)methyl)-4-(phosphonooxy)benzoic acid]
Hydrolysis rate in ALP (drug formation rate) [2]: 2.13 pmol/min

CC(=O)O[C@H]1C(=O)[C@@]2(C)[C@H]([C@H](OC(=O)c3ccccc3)[C@]3(O)C[C@H](OC(=O)[C@H](O)[C@@H](NC(=O)c4ccccc4)c4ccccc4)C(C)=C1C3(C)C)[C@]1(OC(C)=O)CO[C@@H]1C[C@@H]2O [Paclitaxel, paclitaxel, reference compound]
Tumor growth inhibition (TGI) (BxPC-3 xenograft; 12.5 mg/kg IV QWK in Cremophor EL, following the 21-day dosing period): 78%
Tumor growth inhibition (TGI) (BxPC-3 xenograft; 12.5 mg/kg IV QWK in Cremophor EL, following the 25-day observation period): 51%
Oral bioavailability [3]: < 6%

CC(=O)O[C@H]1C(=O)[C@@]2(C)[C@H]([C@H](OC(=O)c3ccccc3)[C@]3(O)C[C@H](OC(=O)[C@H](OC(=O)OCc4cc(P(=O)(O)O)ccc4OP(=O)(O)O)[C@@H](NC(=O)c4ccccc4)c4ccccc4)C(C)=C1C3(C)C)[C@]1(OC(C)=O)CO[C@@H]1C[C@@H]2O [Compound 8vi, (3-((((((1S,2 R)-1-benzamido-3-(((2aR,4S,4aS,6 R,9S,11S,12S,12aR,12bS)-6,12b-diacetoxy-12-(benzoyloxy)-4,11-dihydroxy-4ª,8,13,13-tetramethyl−5-oxo-2ª,3,4,4ª,5,6,9,10,11,12,12ª,12b-dodecahydro-1H-7,11-methanocyclodeca[3,4]benzo[1,2-b]oxet-9-yl)oxy)-3-oxo-1-phenylpropan-2-yl)oxy)carbonyl)oxy)methyl)-4-(phosphonooxy)phenyl)phosphonic acid]
Hydrolysis rate in ALP (drug formation rate) [2]: 1.44 pmol/min
Tumor growth inhibition (TGI) (BxPC-3 xenograft; 25 mg/kg PO QOD in saline, following the 21-day dosing period): –15%
Tumor growth inhibition (TGI) (BxPC-3 xenograft; 75 mg/kg PO QOD in saline, following the 25-day observation period): 84%
Toxicity during dosing (BxPC-3 xenograft; 25 and 75 mg/kg PO QOD, 21 days): no appreciable toxicity
